Bioassay records from PubChem.
M4 antag: human M4 muscarinic receptor antagonists, primary screen, CHO cells, Fluo-8 calcium fluorescence; CHO-hM4 cells, ACh EC80; inhibition, % at 3 µM; 360,000 tested, 0.73% active;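 active means inhibition above its plate's cutoff, the mean inhibition of sample wells plus 3 SD, cut at about 27% in these data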
M4 ag: human M4 muscarinic receptor agonists, primary screen, CHO-K1 cells, Fluo-8 calcium fluorescence; CHO-K1 hM4/Gqi5; vehicle 0%, full acetylcholine response 100%; Muscarinic acetylcholine receptor M4 (Homo sapiens), P08173; 360,000 tested, 0.14% active; activation, % at 3 µM; AID 624127, 2012;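 active means activation above the run mean over all test wells plus 3 SD, cut at about 32% in these data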;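 further: peak over basal fluorescence ratio per well then scaled between controls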
M4 PAM: human M4 muscarinic receptor positive allosteric modulators, primary screen, CHO-K1 cells, Fluo-8 calcium fluorescence; CHO-K1 hM4/Gqi5, ACh EC20; 0% = ACh EC20, 100% = maximal ACh; activation, % at 3 µM; 360,000 tested, 0.4% active; AID 624126, 2012;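 active means activation above its plate's cutoff, the mean activation of sample wells plus 3 SD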
CHRM5 antagonist: human M5 muscarinic receptor antagonists, primary screen, CHO cells, Fluo-8 calcium fluorescence; inhibition, % at 3 µM; CHO-hM5 cells, ACh EC80; Muscarinic acetylcholine receptor M5 (Homo sapiens), P08912; 360,000 tested, 0.59% active;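 active means inhibition above a per-plate cutoff, the mean of that plate's test compounds plus 3 SD, cut at about 27% in these data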
Target sequence (P08912 whole entry, looked up): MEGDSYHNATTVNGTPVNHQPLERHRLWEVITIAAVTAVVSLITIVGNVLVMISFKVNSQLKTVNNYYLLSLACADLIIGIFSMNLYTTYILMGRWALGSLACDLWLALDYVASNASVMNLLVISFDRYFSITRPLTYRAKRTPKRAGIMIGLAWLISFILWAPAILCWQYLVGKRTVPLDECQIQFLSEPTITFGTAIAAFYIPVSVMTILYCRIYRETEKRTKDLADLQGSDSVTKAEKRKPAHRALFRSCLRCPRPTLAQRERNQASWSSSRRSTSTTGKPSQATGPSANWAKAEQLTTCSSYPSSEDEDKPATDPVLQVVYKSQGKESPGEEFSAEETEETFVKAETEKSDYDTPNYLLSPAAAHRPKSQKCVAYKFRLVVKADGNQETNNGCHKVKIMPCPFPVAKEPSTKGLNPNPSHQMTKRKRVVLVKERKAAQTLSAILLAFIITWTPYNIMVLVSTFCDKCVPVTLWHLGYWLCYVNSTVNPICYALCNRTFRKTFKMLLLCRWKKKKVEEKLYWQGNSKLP
M5 PAM: human M5 muscarinic receptor positive allosteric modulators, primary screen, CHO-K1 cells, Fluo-8 calcium fluorescence; Muscarinic acetylcholine receptor M5 (Homo sapiens), P08912; CHO-K1 hM5, ACh EC20 PAM; 0% = ACh EC20, 100% = ACh EC100; activation, % at 3 µM; 360,000 tested, 0.3% active;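 active means activation above the run cutoff, the mean activation of all test compounds plus 3 SD, cut at about 18% in these data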
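System – CHO-K1 hM5 cells · Compound – 3 µM, single dose · Incubation – compound preincubation 140 s before EC20 acetylcholine addition · Technique – Fluo-8 calcium fluorescence · Measure – Max/basal fluorescence ratio as % of EC20–EC100 ACh window · Benchmarks – low control EC20 acetylcholine (0%), high control EC100 acetylcholine (100%) · Replication – singlicate, one well per test compound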
M5 ag: human M5 muscarinic receptor agonists, primary screen, CHO-K1 cells, Fluo-8 calcium fluorescence | Muscarinic acetylcholine receptor M5 (Homo sapiens), P08912 | CHO-K1 hM5 cells; 0% DMSO wells, 100% maximal acetylcholine response | activation, % at 3 µM | 360,000 tested, 0.19% active;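 active means activation above the run's mean over test compounds plus 3 SD, cut at about 23% in these data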;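 further: signal is peak over basal fluorescence ratio across the kinetic read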
Large screens that a line does not name were inactive; ! = a repeat was not active. Rows were chosen to be rich in hits. Some 1.9% of all compounds tested hit in one or more screens of this group.

CCOc1cc(CNCCc2ccc(S(N)(=O)=O)cc2)ccc1OCc1ccccc1	none
N#C/C(=C\c1coc2ccc(O)cc2c1=O)C(=O)Nc1nc2ccccc2s1	M4 antag 39.5, M4 ag 67.2, CHRM5 antagonist 48.1, M5 ag 104.5
C=CCC[C@H](Cc1ccc(F)cc1)C(=O)OC[C@H](Cc1c[nH]c2ccccc12)NC(=O)[C@H](CC=C)CC(=O)NCCO	M4 antag 29.7
C=C1CC(C(=O)N/N=C/c2ccccc2)C1	none
CN1CCN(C2=CC3=CC(=C(C#N)C#N)CCC3CC2)CC1 (stereo unspecified)	M4 antag 71.4, M4 ag 538.0, CHRM5 antagonist 72.4, M5 ag 491.5
O=C(N/N=C/c1c(Nc2cccc(C(F)(F)F)c2)nc2ccccn2c1=O)c1ccccc1[N+](=O)[O-]	none
CC#CC(=O)NCC1(N(C)Cc2ccccc2)Cc2ccccc2C1	none
CCn1c(C)cc(/C=C2\NC(=O)N(Cc3ccc(Cl)cc3)C2=O)c1C	M4 antag 31
COc1ccc(C(=O)NNC(=S)NC(=O)c2ccco2)cc1	none
CCOc1cc(C)c(S(=O)(=O)Nc2ccc3cn[nH]c3c2)cc1C	CHRM5 antagonist 30
N#Cc1c(-c2ccco2)ccn(Cc2cccc(F)c2)c1=O	none
COc1ccc(NC(=O)C/C(C)=N/NC(=O)C2CCCCC2)c([N+](=O)[O-])c1	none
O=C(Nc1nnc(-c2cccs2)o1)c1cccc(C(F)(F)F)c1	M4 ag 65.5
O=c1[nH]c(C2CCN(S(=O)(=O)c3cccc([N+](=O)[O-])c3)CC2)nc2c1nnn2Cc1ccccc1	M4 antag 55
Cn1nc(C(F)(F)F)c(/C=N/OC(=O)c2ccccc2Cl)c1SCc1ccccc1Cl	M4 antag 67
O=C(Cc1cc(=O)[nH][nH]1)N/N=C/c1c(Cl)cccc1Cl	none
CC(C)C(O)(C#CCN1CCCCCC1)c1ccccc1 (stereo unspecified)	M4 antag 54.0, CHRM5 antagonist 60.0
CC(=O)Nc1ccc(S(=O)(=O)NCC(=O)OCC(=O)NNC(=O)c2ccccc2)cc1	none
S=C(c1ccc(-c2ccc(Cl)cc2Cl)o1)N1CCCCC1	none
C/C(=N/OC(=O)c1c(-c2c(Cl)cccc2Cl)noc1C)c1cnccn1	none
O=C1/C(=C\c2cc([N+](=O)[O-])ccc2O)SC(=S)N1Cc1ccc(Cl)cc1	M4 antag 30, CHRM5 antagonist 28
CSc1cnn(CCC#N)c(=O)n1	none
Cc1cccc(-n2c(Cc3cc(=O)[nH]c(=O)[nH]3)nnc2SCC(=O)N2CCc3ccccc32)c1	none
Cc1ccc(S(=O)(=O)N2Cc3ccccc3CC2C(=O)NC(C)(C)C)cc1 (stereo unspecified)	none
CCn1c(N)c(C(=O)NCCOC)sc1=S	none
CC(=O)c1ccc(NC(=S)NC(NC(=O)c2ccco2)C(Cl)(Cl)Cl)cc1 (stereo unspecified)	M5 ag 27
Cc1c(CCC(=O)O)c(=O)oc2cc3occ(-c4ccc(F)cc4)c3cc12	CHRM5 antagonist 38, M5 PAM 35
CCN(CC)CCNC(=O)c1ccc(NC(=O)c2cn(-c3ccc(F)cc3)nc2-c2cccc(OC)c2)cc1	M4 antag 47.9, CHRM5 antagonist 66.7
CCn1nnnc1NCc1ccc(N2CCCC2)cc1	M4 antag 35
CSc1ccccc1NC(=O)CCc1ccccc1	M4 PAM 22.0
Cc1nn(C)c(C)c1CNC(=O)Nc1cccc(Cl)c1C	none
O=C1CCCC(=NNC(=O)c2cc3ccccc3cc2O)C1	M5 ag 26
CCOC(=O)C1(C)CCN1C(=O)COc1ccc(C(C)(C)C)cc1 (stereo unspecified)	none
COc1ccc(OC(C)C(=O)Nc2cccc(OC)c2)cc1 (stereo unspecified)	M5 PAM 19.1
C/C(=C\C(=O)OCCCCCCCCC(=O)O)C[C@@H]1OC[C@H](C[C@@H]2O[C@H]2[C@@H](C)[C@H](C)O)[C@@H](O)[C@H]1O	none
CC(C)(C)c1ccc(/C=N/NC(=S)NCc2ccccc2)cc1	M4 PAM 25.2
C=CCNC(=O)c1oc2ccc(S(=O)(=O)N3CCC4(CC3)OCCO4)cc2c1C	none
COc1cc(C#Cc2c(-c3cncn3C)n(C)c3ccc(-c4ccc(CN5CCOCC5)cc4)cc23)cc(OC)c1	M4 antag 29.8
Cc1cccc(Nc2nc(NCCCN3CCOCC3)nc(N)c2[N+](=O)[O-])c1	none
c1ccc(CNc2ncnc3ccccc23)cc1	M4 antag 38!, M4 ag 34!, M5 ag 24!
O=C(NCCn1cc(SCc2ccc(F)cc2)c2ccccc21)c1ccccc1F	M4 antag 28.2
NC(=O)c1cccc2c(=O)oc3ccccc3c12	M5 PAM 18.8
CN(CCCCCCCCC(=O)/C=N/O)Cc1ccccc1	M4 antag 73
CN1CCCC(C#CC(O)(c2ccccc2)c2ccccc2)C1 (stereo unspecified)	M4 antag 74, CHRM5 antagonist 98
CCN(CC)CCCCCCCCOC(=O)c1cc(OC)c(OC)c(OC)c1	M4 antag 29
Cc1cc(C)nc(NS(=O)(=O)c2ccc(NC(=O)CSc3nc4ccccc4[nH]3)cc2)n1	none
CC(=O)OCC(=O)[C@@]1(O)CC[C@H]2[C@@H]3CCC4=CC(=O)C=C[C@]4(C)[C@@]3(Cl)[C@@H](Cl)C[C@@]21C	M5 ag 43
COc1ccc(NC(=O)C(C)Oc2ccc(/C(C)=N\O)cc2)cc1 (stereo unspecified)	M5 ag 27.2
Cc1cccc(C)c1NC(=O)CS(=O)CC(=O)NCC1OCCc2ccccc21 (stereo unspecified)	M5 PAM 23
Cc1ccnc(NS(=O)(=O)c2ccc(NC(=O)c3ccc(S(=O)(=O)N4CCCC4)cc3)cc2)n1	M5 PAM 19
Cc1ccc(-n2ncc3c(SCC(=O)Nc4cc(C)on4)ncnc32)c(C)c1	none
CC[N+]1(C)CCC(O)(c2ccc(OC)cc2)C(C(=O)c2ccc(OC)cc2)C1 (stereo unspecified)	none
C=CCNc1nc(Nc2ccc(OC)cc2)nc(OC)n1	M5 PAM 18
CC(Oc1ccc(Br)cc1Br)C(=O)Nc1cccnc1Cl (stereo unspecified)	none
CCn1cc(C(=O)NCCCOC)c(=O)c2cc(S(=O)(=O)N(C)C3CCCCC3)ccc21	none
O=c1[nH]c(/C=C\c2cccc(Cl)c2)nc(O)c1[N+](=O)[O-]	none
CN1CC(=O)N(CC(=O)NCc2ccc(F)cc2)c2ccccc2C1=O	none
CC(C)NS(=O)(=O)c1ccc(NC(=O)C(C)Oc2ccc(C(=O)c3ccccc3)cc2)cc1 (stereo unspecified)	M4 antag 71.0, M4 ag 116.8, CHRM5 antagonist 46.7, M5 ag 64.7
COc1ccc(-c2nc3ccc(N4CCCC4)cc3c(=O)[nH]2)cc1OC	M5 PAM 18.7
